Source: ChEMBL document CHEMBL1147008, “Design, synthesis, and biological activities of madindoline analogues” (2006)

Test system: 7TDI
Assay: Inhibition of IL6-dependent growth of 7TDI cells at 10 uM relative to madindoline A
Type: functional, Mus musculus
In short: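 IL-6-dependent 7TDI cell line; growth inhibition measured with each analogue present at 10 μM. Values expressed against the natural compound.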

**Q.** With `CC1=C(C)C(=O)C(C)(CN2c3ccccc3[C@]3(O)CCO[C@H]23)C1=O` as the compound, how does the Activity read?
**A.** 0

**Q.** With `CCCCCCCCCC1=C(C)C(=O)[C@](C)(CN2c3ccccc3[C@]3(O)CCO[C@H]23)C1=O` as the compound, how does the Activity read?
**A.** 3.9

**Q.** `CC1=C(Cc2ccccc2)C(=O)[C@@](C)(CN2c3ccccc3[C@]3(O)CCO[C@H]23)C1=O` was tested. Which Activity did it give?
**A.** 0.9

**Q.** For `CCCCC1=C(C)C(=O)[C@@](C)(CN2c3ccccc3[C@]3(OC(=O)c4ccccc4)CCO[C@H]23)C1=O`, which Activity is on record?
**A.** 2.6

**Q.** `CCCCCC(=O)O[C@@]12CCO[C@@H]1N(C[C@]1(C)C(=O)C(C)=C(CCCC)C1=O)c1ccccc12` was tested. Which Activity did it give?
**A.** 2.6

**Q.** With `CC1=C(C)C(=O)CC1=O` as the compound, how does the Activity read?
**A.** 0

**Q.** How did the Activity turn out when `O[C@@]12CCO[C@@H]1Nc1ccccc12` was run?
**A.** 0

**Q.** Which Activity does the source give for `CCCCC1=C(C)C(=O)[C@@](C)(CN2c3ccc(Cl)cc3[C@]3(O)CCO[C@H]23)C1=O` here?
**A.** 0.8

**Q.** `CCCCCCCCCCCCCCCCCCCCCC1=C(C)C(=O)[C@](C)(CN2c3ccccc3[C@]3(O)CCO[C@H]23)C1=O` was tested. Which Activity did it give?
**A.** 0

**Q.** With `CCCCC1=C(C)C(=O)[C@@](C)(CN2c3ccccc3[C@@]3(O)CCO[C@@H]23)C1=O` as the compound, how does the Activity read?
**A.** 0

**Q.** `CCCCCCCC1=C(C)C(=O)[C@](C)(CN2c3ccccc3[C@]3(O)CCO[C@H]23)C1=O` was tested. Which Activity did it give?
**A.** 3.2

**Q.** `CCCCC1=C(C)C(=O)[C@@](C)(CN2c3ccc(Br)cc3[C@]3(O)CCO[C@H]23)C1=O` was tested. Which Activity did it give?
**A.** 2.8

**Q.** How did the Activity turn out when `CCCCC1=C(C)C(=O)[C@@](C)(Cn2cc(CCO)c3ccccc32)C1=O` was run?
**A.** 0.9

**Q.** `CCCCCCCCCCCC1=C(C)C(=O)[C@](C)(CN2c3ccccc3[C@]3(O)CCO[C@H]23)C1=O` was tested. Which Activity did it give?
**A.** 3.4

**Q.** With `CCC1=C(C)C(=O)[C@](C)(CN2c3ccccc3[C@]3(O)CCO[C@H]23)C1=O` as the compound, how does the Activity read?
**A.** 0

**Q.** `CCCCC1=C(C)C(=O)[C@@](C)(CN2c3ccccc3[C@]3(O)CCO[C@H]23)C1=O` was tested. Which Activity did it give?
**A.** 1

**Q.** For `CCCCC1=C(C)C(=O)[C@@](C)(CN2c3ccc(I)cc3[C@]3(O)CCO[C@H]23)C1=O`, which Activity is on record?
**A.** 2.8

**Q.** How did the Activity turn out when `CCCCCCCCCC(=O)O[C@@]12CCO[C@@H]1N(C[C@]1(C)C(=O)C(C)=C(CCCC)C1=O)c1ccccc12` was run?
**A.** 0

**Q.** For `CCCCC1=C(C)C(=O)[C@@](C)(CN2c3ccccc3[C@]3(OC(C)=O)CCO[C@H]23)C1=O`, which Activity is on record?
**A.** 1.2
